Assays:
SH-SY5Y = assay: Cytotoxicity against human SH-SY5Y cells assessed as toxicity at 30 uM incubated for 24 hrs by CCK-8 assay; format: cell-based
Procedure, shortened: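 SH-SY5Y cells were seeded at 2 × 10⁴ per well and grown 12 h at 37 °C. They were then treated with compound (1–30 μM) under normoxic, normal-glucose conditions for 24 h. CCK-8 (10%) was added for 2 h at 37 °C and OD450 read. Viability was taken relative to untreated control after blank subtraction, with three replicate wells.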

[1] = molecular target: T1, Transient receptor potential cation channel subfamily M member 8 (Homo sapiens, UniProt Q7Z2W7); assay: Inhibition of human TRPM8 expressed in HEK293T cells assessed as blocked of menthol-activated current at 10 uM by whole cell patch clamp electrophysiology relative to control; format: cell-based
T1 sequence (Q7Z2W7 whole entry, looked up, the tested form may be a part): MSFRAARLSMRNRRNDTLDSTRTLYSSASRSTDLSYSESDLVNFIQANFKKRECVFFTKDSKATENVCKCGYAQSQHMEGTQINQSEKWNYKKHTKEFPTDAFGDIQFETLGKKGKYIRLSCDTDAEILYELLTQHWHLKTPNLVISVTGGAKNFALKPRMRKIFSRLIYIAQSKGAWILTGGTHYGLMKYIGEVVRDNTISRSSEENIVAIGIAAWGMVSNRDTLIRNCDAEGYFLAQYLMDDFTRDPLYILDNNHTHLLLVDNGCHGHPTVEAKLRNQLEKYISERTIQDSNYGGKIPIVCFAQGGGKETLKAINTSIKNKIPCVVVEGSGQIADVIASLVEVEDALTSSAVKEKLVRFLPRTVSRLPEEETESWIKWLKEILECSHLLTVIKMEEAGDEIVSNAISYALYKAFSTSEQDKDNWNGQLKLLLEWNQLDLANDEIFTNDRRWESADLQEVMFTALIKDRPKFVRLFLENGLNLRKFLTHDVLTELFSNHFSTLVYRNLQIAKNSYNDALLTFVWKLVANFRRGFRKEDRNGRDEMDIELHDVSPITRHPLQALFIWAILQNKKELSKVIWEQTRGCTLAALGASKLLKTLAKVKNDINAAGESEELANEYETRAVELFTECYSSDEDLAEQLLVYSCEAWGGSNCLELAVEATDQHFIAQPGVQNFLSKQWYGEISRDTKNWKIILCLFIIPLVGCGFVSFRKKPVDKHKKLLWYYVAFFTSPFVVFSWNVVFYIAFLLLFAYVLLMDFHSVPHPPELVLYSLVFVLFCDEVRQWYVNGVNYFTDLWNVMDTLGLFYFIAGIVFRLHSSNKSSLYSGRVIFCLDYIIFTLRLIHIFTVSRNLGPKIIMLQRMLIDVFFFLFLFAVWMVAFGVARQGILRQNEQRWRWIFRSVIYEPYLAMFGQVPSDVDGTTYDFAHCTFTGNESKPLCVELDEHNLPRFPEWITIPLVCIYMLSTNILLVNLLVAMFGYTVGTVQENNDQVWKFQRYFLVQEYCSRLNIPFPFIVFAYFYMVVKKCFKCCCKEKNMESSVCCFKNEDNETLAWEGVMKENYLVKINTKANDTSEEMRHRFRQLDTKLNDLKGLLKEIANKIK
Procedure, shortened: (§1)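 Whole-cell patch clamp was run at room temperature on HEK293T cells transiently cotransfected with human TRPM8 plus GFP, 24–48 h before recording. ECS was 145 NaCl, 5.6 KCl, 2 MgCl₂, 1.2 CaCl₂, 10 HEPES, pH 7.2. Current was activated with 1 mM menthol, and compound was perfused at least 60 s after it stabilized. Inhibition was calculated relative to stable agonist current minus residual current; n = 3–6.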

[2] = molecular target: T1, Transient receptor potential cation channel subfamily M member 8; assay: Inhibition of human TRPM8 expressed in HEK293T cells assessed as blocked of menthol-activated current at 3 uM by whole cell patch clamp electrophysiology relative to control; format: cell-based; procedure, shortened: as §1
Phospholipase A2 [3] = molecular target: T2, Phospholipase A2 (Homo sapiens, UniProt P04054); assay: Inhibition of PLA2 (unknown origin) using soybean phosphatidylcholine as substrate at 10 uM preincubated for 30 mins followed incubated for 60 mins after substrate addition by microplate reader relative to control
Procedure, shortened: (§2)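 PLA2 (4 μg/L in PBS) was preincubated 30 min at 37 °C with inhibitor in 125 mM Tris. Substrate was then added for 60 min: soybean phosphatidylcholine with Tris, CaCl₂, sodium deoxycholate and 0.5% Triton X-100. Liberated free fatty acids were quantified colorimetrically at OD550. Results are % inhibition versus enzyme without inhibitor, n = 3.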
Target sequence in this assay (P04054 23-148 limits assumed): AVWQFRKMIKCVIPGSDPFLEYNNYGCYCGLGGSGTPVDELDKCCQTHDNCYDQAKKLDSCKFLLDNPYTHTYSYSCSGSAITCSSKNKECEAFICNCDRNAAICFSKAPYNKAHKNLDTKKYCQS

Phospholipase A2 [4] = molecular target: T2, Phospholipase A2; assay: Inhibition of PLA2 (unknown origin) using soybean phosphatidylcholine as substrate preincubated for 30 mins followed incubated for 60 mins after substrate addition by microplate reader relative to control; procedure, shortened: as §2
Target sequence in this assay (P04054 whole entry): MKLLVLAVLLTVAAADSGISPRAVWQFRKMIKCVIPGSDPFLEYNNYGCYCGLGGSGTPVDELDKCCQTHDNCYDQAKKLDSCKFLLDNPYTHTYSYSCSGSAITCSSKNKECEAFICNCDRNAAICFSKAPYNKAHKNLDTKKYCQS

Phospholipase A2 [5] = molecular target: T2, Phospholipase A2; assay: Inhibition of PLA2 (unknown origin) using soybean phosphatidylcholine as substrate at 3 uM preincubated for 30 mins followed incubated for 60 mins after substrate addition by microplate reader relative to control; procedure, shortened: as §2
Target sequence in this assay (P04054 23-148 limits assumed): as the sequence (P04054 23-148 limits assumed) above

[6] = molecular target: Transient receptor potential cation channel subfamily M member 2 (Homo sapiens, UniProt O94759); assay: Inhibition of human TRPM2 expressed in HEK293T cells assessed as suppression of H2O2-induced calcium flux at 1 uM measured after 30 mins by Fluo-3/AM assay; format: cell-based
Chain of Transient receptor potential cation channel subfamily M member 2 (O94759 whole entry): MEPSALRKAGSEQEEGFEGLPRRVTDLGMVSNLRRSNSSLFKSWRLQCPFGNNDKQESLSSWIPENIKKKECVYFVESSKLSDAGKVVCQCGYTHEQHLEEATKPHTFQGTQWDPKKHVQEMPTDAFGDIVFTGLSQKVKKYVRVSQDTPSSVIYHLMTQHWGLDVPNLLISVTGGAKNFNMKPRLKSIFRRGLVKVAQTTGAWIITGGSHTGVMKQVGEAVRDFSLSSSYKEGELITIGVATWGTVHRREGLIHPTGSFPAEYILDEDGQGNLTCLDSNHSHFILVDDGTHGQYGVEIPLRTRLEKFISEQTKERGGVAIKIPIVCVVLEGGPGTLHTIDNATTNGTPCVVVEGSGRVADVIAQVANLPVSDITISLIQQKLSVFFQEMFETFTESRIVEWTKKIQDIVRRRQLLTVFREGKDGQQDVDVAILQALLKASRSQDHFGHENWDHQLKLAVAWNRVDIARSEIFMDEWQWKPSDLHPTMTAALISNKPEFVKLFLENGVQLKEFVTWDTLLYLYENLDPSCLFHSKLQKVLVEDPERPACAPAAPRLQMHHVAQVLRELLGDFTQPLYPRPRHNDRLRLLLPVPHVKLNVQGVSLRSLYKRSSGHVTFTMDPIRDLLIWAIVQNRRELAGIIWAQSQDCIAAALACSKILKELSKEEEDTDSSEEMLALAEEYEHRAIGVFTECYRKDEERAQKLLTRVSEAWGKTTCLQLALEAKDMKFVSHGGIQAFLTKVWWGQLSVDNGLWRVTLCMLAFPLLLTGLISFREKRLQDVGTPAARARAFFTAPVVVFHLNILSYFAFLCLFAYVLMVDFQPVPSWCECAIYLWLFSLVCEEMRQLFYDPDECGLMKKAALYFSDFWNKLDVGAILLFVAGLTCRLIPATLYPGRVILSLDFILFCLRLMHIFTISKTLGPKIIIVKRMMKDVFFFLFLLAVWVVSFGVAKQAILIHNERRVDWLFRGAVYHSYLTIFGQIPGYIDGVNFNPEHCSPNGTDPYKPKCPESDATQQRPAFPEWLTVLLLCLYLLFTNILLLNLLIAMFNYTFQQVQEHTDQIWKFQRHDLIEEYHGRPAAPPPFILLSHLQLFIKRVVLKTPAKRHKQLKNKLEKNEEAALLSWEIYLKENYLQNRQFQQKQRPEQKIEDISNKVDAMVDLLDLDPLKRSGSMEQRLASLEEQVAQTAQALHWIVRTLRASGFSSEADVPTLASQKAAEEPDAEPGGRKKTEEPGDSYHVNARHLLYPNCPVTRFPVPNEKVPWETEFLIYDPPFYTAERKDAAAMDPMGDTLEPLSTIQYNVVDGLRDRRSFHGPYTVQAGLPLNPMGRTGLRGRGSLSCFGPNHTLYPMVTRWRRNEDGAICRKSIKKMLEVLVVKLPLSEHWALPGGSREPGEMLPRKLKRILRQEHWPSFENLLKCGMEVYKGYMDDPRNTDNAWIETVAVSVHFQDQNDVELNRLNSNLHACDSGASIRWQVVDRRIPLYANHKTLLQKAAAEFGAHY

- inhibition [1]: 62.2%
- inhibition [2]: 39.3%
- inhibition (Phospholipase A2 [3]): 40.4%
- IC50 (Phospholipase A2 [4]): 22 µM
- inhibition (Phospholipase A2 [5]): 23.4%
- inhibition [6]: > 45%
SMILES: CCCCCc1ccc(/C=C/C(=O)Nc2ccccc2C(=O)O)cc1
- Activity (SH-SY5Y): < 10%

— ChEMBL document CHEMBL4834416, “The Discovery of Novel ACA Derivatives as Specific TRPM2 Inhibitors that Reduce Ischemic Injury Both In Vitro and In Vivo” (J Med Chem, 2021)
